Assays:
[1] = biological target: T1, Arachidonate 5-lipoxygenase (Bos taurus, UniProt Q9BEG3); assay: 5-LO inhibitory activity, measured by production of 5-hydroxyeicosatetraenoic acid (5-HETE) and leukotriene B4 (LTB4) in bovine polymorphonuclear leukocytes; type: functional, cell-based
T1 sequence (Q9BEG3 whole entry): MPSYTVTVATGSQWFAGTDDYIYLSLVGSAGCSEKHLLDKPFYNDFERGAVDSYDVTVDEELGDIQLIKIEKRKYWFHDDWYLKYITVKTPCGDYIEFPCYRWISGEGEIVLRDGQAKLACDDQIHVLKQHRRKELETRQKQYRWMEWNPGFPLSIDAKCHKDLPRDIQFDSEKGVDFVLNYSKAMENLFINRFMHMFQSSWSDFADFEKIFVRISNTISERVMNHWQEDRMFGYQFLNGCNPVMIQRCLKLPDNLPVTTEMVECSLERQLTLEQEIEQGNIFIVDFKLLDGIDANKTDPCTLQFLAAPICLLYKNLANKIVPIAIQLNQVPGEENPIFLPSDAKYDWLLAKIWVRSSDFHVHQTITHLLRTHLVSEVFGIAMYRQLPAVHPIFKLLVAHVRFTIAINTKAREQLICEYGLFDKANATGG

[2] = Antioxidant activity, measuring Deoxyribose degradation (DD) as a measure of hydroxyl radical formation.
Summary of the method: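 Deoxyribose assay: 2-deoxy-D-ribose incubated with 75 μM test compound; hydroxyl-radical generation read as malondialdehyde release, expressed as μmol MDA/mmol deoxyribose; compared with control.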

HaCaT [3] = assay: Antiproliferative activity (AA) against HaCaT keratinocytes.; type: functional, cell-based; conditions: Homo sapiens
HaCaT [4] = assay: Cytotoxicity of LDH release in HaCaT cells; type: functional, Homo sapiens; parameters: unit: mU
Summary of the method: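 HaCaT cells treated with 2 μM test compound; plasma membrane damage measured as lactate dehydrogenase activity released into culture medium, in mU; N = 3; compared with vehicle control.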

SMILES	IC50 [1]	DD [2]	IC50 (HaCaT [3])	LDH (HaCaT [4])
CC(C(=O)N(C)O)c1ccc2c(c1O)C(=O)c1c(O)cccc1C2 (stereo unspecified)	6 µM	1.57 µmol/mmol	1.5 µM	142 MU
O=C1c2c(O)cccc2Cc2ccc(C(CCc3ccccc3)C(=O)O)c(O)c21 (stereo unspecified)	2 µM	2.47 µmol/mmol	> 5 µM	142 MU
COC(=O)CCCc1ccc2c(c1O)C(=O)c1c(O)cccc1C2	> 30 µM	0.33 µmol/mmol	1.1 µM	–
O=C(Cc1ccc2c(c1O)C(=O)c1c(O)cccc1C2)NO	6 µM	1.89 µmol/mmol	1.8 µM	–
O=C(CCCCc1ccc2c(c1O)C(=O)c1c(O)cccc1C2)NO	2 µM	1.38 µmol/mmol	2 µM	135 MU
CN(O)C(=O)C(Cc1ccccc1)c1ccc2c(c1O)C(=O)c1c(O)cccc1C2 (stereo unspecified)	5 µM	1.68 µmol/mmol	0.9 µM	–
CC(C(=O)NO)c1ccc2c(c1O)C(=O)c1c(O)cccc1C2 (stereo unspecified)	–	1.3 µmol/mmol	2 µM	–
CC(C)C(C(=O)NO)c1ccc2c(c1O)C(=O)c1c(O)cccc1C2 (stereo unspecified)	6 µM	1.66 µmol/mmol	1.5 µM	192 MU
O=C(O)Cc1ccc2c(c1O)C(=O)c1c(O)cccc1C2	22 µM	3.74 µmol/mmol	> 5 µM	–
CC(C)C(C(=O)N(C)O)c1ccc2c(c1O)C(=O)c1c(O)cccc1C2 (stereo unspecified)	5 µM	0.86 µmol/mmol	1.5 µM	135 MU
COC(=O)CCc1ccc2c(c1O)C(=O)c1c(O)cccc1C2	> 30 µM	–	0.8 µM	–
COC(=O)CCCCCc1ccc2c(c1O)C(=O)c1c(O)cccc1C2	> 30 µM	–	1.6 µM	142 MU
O=C(O)c1ccc(C(=O)c2ccc3c(c2O)C(=O)c2c(O)cccc2C3)cc1	2 µM	1.34 µmol/mmol	> 5 µM	–
COC(=O)C(C)c1ccc2c(c1O)C(=O)c1c(O)cccc1C2 (stereo unspecified)	> 30 µM	–	0.8 µM	–
O=C(CCc1ccc2c(c1O)C(=O)c1c(O)cccc1C2)NO	4 µM	1.67 µmol/mmol	1.3 µM	–
O=C(CCCc1ccc2c(c1O)C(=O)c1c(O)cccc1C2)NO	3 µM	1.46 µmol/mmol	1.5 µM	–
CC(C)C(C(=O)O)c1ccc2c(c1O)C(=O)c1c(O)cccc1C2 (stereo unspecified)	–	3.58 µmol/mmol	> 5 µM	128 MU
CN(O)C(=O)Cc1ccc2c(c1O)C(=O)c1c(O)cccc1C2	1 µM	1.67 µmol/mmol	0.8 µM	150 MU
O=C(O)CCc1ccc2c(c1O)C(=O)c1c(O)cccc1C2	19 µM	2.67 µmol/mmol	> 5 µM	–
CN(O)C(=O)c1ccc(C(=O)c2ccc3c(c2O)C(=O)c2c(O)cccc2C3)cc1	4 µM	0.92 µmol/mmol	1.8 µM	–
O=C(NO)c1ccc(Cc2ccc3c(c2O)C(=O)c2c(O)cccc2C3)cc1	5 µM	–	1.1 µM	–

SMILES	IC50 [1]	DD [2]	IC50 (HaCaT [3])	LDH (HaCaT [4])
COC(=O)C(Cc1ccccc1)c1ccc2c(c1O)C(=O)c1c(O)cccc1C2 (stereo unspecified)	> 30 µM	< 0.15 µmol/mmol	1.8 µM	–
COC(=O)c1ccc(Cc2ccc3c(c2O)C(=O)c2c(O)cccc2C3)cc1	> 30 µM	< 0.15 µmol/mmol	–	–
CCCCOc1ccc(CC(=O)NO)cc1 [BUFEXAMAC]	35 µM	–	> 5 µM	135 MU
CC(C(=O)O)c1ccc2c(c1O)C(=O)c1c(O)cccc1C2 (stereo unspecified)	17 µM	–	> 5 µM	–
COC(=O)C(c1ccc2c(c1O)C(=O)c1c(O)cccc1C2)C(C)C (stereo unspecified)	> 30 µM	0.54 µmol/mmol	1.5 µM	–
CN(O)C(=O)CCCCCc1ccc2c(c1O)C(=O)c1c(O)cccc1C2	0.4 µM	–	0.7 µM	–
COC(=O)c1ccc(C(=O)c2ccc3c(c2O)C(=O)c2c(O)cccc2C3)cc1	> 30 µM	–	1.8 µM	–
O=C1c2c(O)cccc2Cc2ccc(C(Cc3ccccc3)C(=O)NO)c(O)c21 (stereo unspecified)	4 µM	1.04 µmol/mmol	1.5 µM	–
O=C(O)CCCc1ccc2c(c1O)C(=O)c1c(O)cccc1C2	18 µM	2.61 µmol/mmol	> 5 µM	–
O=C(O)CCCCCc1ccc2c(c1O)C(=O)c1c(O)cccc1C2	10 µM	2.29 µmol/mmol	> 5 µM	–
CN(O)C(=O)CCCCc1ccc2c(c1O)C(=O)c1c(O)cccc1C2	–	1.36 µmol/mmol	–	124 MU
CN(O)C(=O)CCc1ccc2c(c1O)C(=O)c1c(O)cccc1C2	–	0.92 µmol/mmol	–	135 MU
O=C(O)c1ccc(Cc2ccc3c(c2O)C(=O)c2c(O)cccc2C3)cc1	–	< 0.15 µmol/mmol	–	–
COC(=O)C(CCc1ccccc1)c1ccc2c(c1O)C(=O)c1c(O)cccc1C2 (stereo unspecified)	> 30 µM	0.28 µmol/mmol	1.3 µM	142 MU
COC(=O)CCCCc1ccc2c(c1O)C(=O)c1c(O)cccc1C2	> 30 µM	0.62 µmol/mmol	1.8 µM	146 MU
O=C(O)CCCCc1ccc2c(c1O)C(=O)c1c(O)cccc1C2	13 µM	2.62 µmol/mmol	> 5 µM	–
CN(O)C(=O)CCCc1ccc2c(c1O)C(=O)c1c(O)cccc1C2	–	1.5 µmol/mmol	–	181 MU
COC(=O)Cc1ccc2c(c1O)C(=O)c1c(O)cccc1C2	> 30 µM	–	0.5 µM	–
O=C1c2c(O)cccc2Cc2cccc(O)c21 [ANTHRALIN]	–	2.89 µmol/mmol	0.6 µM	294 MU
O=C1c2c(O)cccc2Cc2ccc(C(Cc3ccccc3)C(=O)O)c(O)c21 (stereo unspecified)	–	3.25 µmol/mmol	> 5 µM	–
